Columns and labels:
Format in all cases: functional
[1] = system: CCRF-CEM; test: Growth inhibition of human CCRF-CEM cells at 10 uM after 48 hrs by coulter counter method; settings: read-out: GI
How it was run: (§1)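 NCI 60-cell-line panel, single dose. Compound dissolved first in DMSO, then diluted in phosphate-buffered saline so that every final dilution held under 1% DMSO. Duplicate wells received cells at 6 × 10⁴ cells/ml. Controls held PBS/DMSO at the same dilution. Plates were incubated 48 h at 37 °C under 5% CO₂. Cells were then diluted 10-fold in saline and counted on a Coulter counter, with counts corrected for the dilution. Results are given as percent growth inhibition.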

[2] = system: HL-60(TB); test: Growth inhibition of human HL-60(TB) cells at 10 uM after 48 hrs by coulter counter method; settings: HL-60, 48 h, read-out: GI
How it was run: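 Single-dose screen on the NCI 60-line panel (leukemia subpanel). Compound is dissolved in DMSO and diluted in PBS, with final DMSO below 1%. Duplicate wells hold 6 × 10⁴ cells/ml at 37 °C, 5% CO₂, for 48 h. Cells are counted by Coulter counter after 10-fold saline dilution. Read-out is percent growth versus PBS/DMSO controls, expressed as % growth inhibition.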

[3] = system: K562; test: Growth inhibition of human K562 cells at 10 uM after 48 hrs by coulter counter method; settings: K562, 48 h, read-out: GI; how it was run: as §1
[4] = system: MOLT-4; test: Growth inhibition of human MOLT4 cells at 10 uM after 48 hrs by coulter counter method; settings: MOLT-4, 48 h, read-out: GI; how it was run: as §1
[5] = system: SR; test: Growth inhibition of human SR cells at 10 uM after 48 hrs by coulter counter method; settings: read-out: GI; how it was run: as §1
[6] = system: A549; test: Growth inhibition of human A549 cells at 10 uM after 48 hrs by coulter counter method; settings: A549, 48 h, read-out: GI; how it was run: as §1
[7] = system: EKVX; test: Growth inhibition of human EKVX cells at 10 uM after 48 hrs by coulter counter method; settings: read-out: GI; how it was run: as §1
[8] = system: NCI-H226; test: Growth inhibition of human NCI-H226 cells at 10 uM after 48 hrs by coulter counter method; settings: NCI-H226, 48 h, read-out: GI; how it was run: as §1
[9] = system: NCI-H23; test: Growth inhibition of human NCI-H23 cells at 10 uM after 48 hrs by coulter counter method; settings: NCI-H23, 48 h, read-out: GI; how it was run: as §1
[10] = system: NCI-H322M; test: Growth inhibition of human NCI-H322M cells at 10 uM after 48 hrs by coulter counter method; settings: read-out: GI; how it was run: as §1
[11] = system: NCI-H522; test: Growth inhibition of human NCI-H522 cells at 10 uM after 48 hrs by coulter counter method; settings: NCI-H522, 48 h, read-out: GI; how it was run: as §1
[12] = system: HCT-116; test: Growth inhibition of human HCT116 cells at 10 uM after 48 hrs by coulter counter method; settings: HCT-116, 48 h, read-out: GI; how it was run: as §1
[13] = system: HCT-15; test: Growth inhibition of human HCT15 cells at 10 uM after 48 hrs by coulter counter method; settings: HCT-15, 48 h, read-out: GI; how it was run: as §1
[14] = system: HT-29; test: Growth inhibition of human HT-29 cells at 10 uM after 48 hrs by coulter counter method; settings: HT-29, 48 h, read-out: GI; how it was run: as §1
[15] = system: KM12; test: Growth inhibition of human KM12 cells at 10 uM after 48 hrs by coulter counter method; settings: KM12, 48 h, read-out: GI; how it was run: as §1
[16] = system: SF-268; test: Growth inhibition of human SF268 cells at 10 uM after 48 hrs by coulter counter method; settings: SF-268, 48 h, read-out: GI; how it was run: as §1
[17] = system: SF-295; test: Growth inhibition of human SF295 cells at 10 uM after 48 hrs by coulter counter method; settings: SF-295, 48 h, read-out: GI; how it was run: as §1
[18] = system: SNB-19; test: Growth inhibition of human SNB19 cells at 10 uM after 48 hrs by coulter counter method; settings: SNB-19, 48 h, read-out: GI; how it was run: as §1
[19] = system: SNB-75; test: Growth inhibition of human SNB75 cells at 10 uM after 48 hrs by coulter counter method; settings: SNB-75, 48 h, read-out: GI; how it was run: as §1
[20] = system: U-251; test: Growth inhibition of human U251 cells at 10 uM after 48 hrs by coulter counter method; settings: U-251, 48 h, read-out: GI; how it was run: as §1
[21] = system: LOX IMVI; test: Growth inhibition of human LOXIMVI cells at 10 uM after 48 hrs by coulter counter method; settings: read-out: GI; how it was run: as §1
[22] = system: Malme-3M; test: Growth inhibition of human MALME-3M cells at 10 uM after 48 hrs by coulter counter method; settings: read-out: GI; how it was run: as §1
[23] = system: M14; test: Growth inhibition of human M14 cells at 10 uM after 48 hrs by coulter counter method; settings: M14, 48 h, read-out: GI; how it was run: as §1
[24] = system: MDA-MB-435; test: Growth inhibition of human MDA-MB-435 cells at 10 uM after 48 hrs by coulter counter method; settings: MDA-MB-435, 48 h, read-out: GI; how it was run: as §1
[25] = system: SK-MEL-2; test: Growth inhibition of human SK-MEL-2 cells at 10 uM after 48 hrs by coulter counter method; settings: SK-MEL-2, 48 h, read-out: GI; how it was run: as §1
[26] = system: SK-MEL-28; test: Growth inhibition of human SK-MEL-28 cells at 10 uM after 48 hrs by coulter counter method; settings: SK-MEL-28, 48 h, read-out: GI; how it was run: as §1
[27] = system: SK-MEL-5; test: Growth inhibition of human SK-MEL-5 cells at 10 uM after 48 hrs by coulter counter method; settings: SK-MEL-5, 48 h, read-out: GI; how it was run: as §1
[28] = system: UACC-257; test: Growth inhibition of human UACC257 cells at 10 uM after 48 hrs by coulter counter method; settings: UACC-257, 48 h, read-out: GI; how it was run: as §1
[29] = system: UACC-62; test: Growth inhibition of human UACC62 cells at 10 uM after 48 hrs by coulter counter method; settings: UACC-62, 48 h, read-out: GI; how it was run: as §1
[30] = system: IGROV-1; test: Growth inhibition of human IGROV1 cells at 10 uM after 48 hrs by coulter counter method; settings: IGROV-1, 48 h, read-out: GI; how it was run: as §1
[31] = system: OVCAR-8; test: Growth inhibition of human OVCAR8 cells at 10 uM after 48 hrs by coulter counter method; settings: OVCAR-8, 48 h, read-out: GI; how it was run: as §1
[32] = system: NCI/ADR-RES; test: Growth inhibition of human NCI/ADR-RES cells at 10 uM after 48 hrs by coulter counter method; settings: read-out: GI; how it was run: as §1
[33] = system: 786-0; test: Growth inhibition of human 786-0 cells at 10 uM after 48 hrs by coulter counter method; settings: 786-0, 48 h, read-out: GI; how it was run: as §1
[34] = system: A498; test: Growth inhibition of human A498 cells at 10 uM after 48 hrs by coulter counter method; settings: A498, 48 h, read-out: GI; how it was run: as §1
[35] = system: ACHN; test: Growth inhibition of human ACHN cells at 10 uM after 48 hrs by coulter counter method; settings: read-out: GI; how it was run: as §1
[36] = system: CAKI-1; test: Growth inhibition of human Caki1 cells at 10 uM after 48 hrs by coulter counter method; settings: CAKI-1, 48 h, read-out: GI; how it was run: as §1
[37] = system: SN12C; test: Growth inhibition of human SN12C cells at 10 uM after 48 hrs by coulter counter method; settings: read-out: GI; how it was run: as §1
[38] = system: TK-10; test: Growth inhibition of human TK10 cells at 10 uM after 48 hrs by coulter counter method; settings: TK-10, 48 h, read-out: GI; how it was run: as §1
[39] = system: UO-31; test: Growth inhibition of human UO31 cells at 10 uM after 48 hrs by coulter counter method; settings: UO-31, 48 h, read-out: GI; how it was run: as §1
[40] = system: PC-3; test: Growth inhibition of human PC3 cells at 10 uM after 48 hrs by coulter counter method; settings: PC-3, 48 h, read-out: GI; how it was run: as §1
[41] = system: MCF7; test: Growth inhibition of human MCF7 cells at 10 uM after 48 hrs by coulter counter method; settings: MCF7, 48 h, read-out: GI; how it was run: as §1
[42] = system: BT-549; test: Growth inhibition of human BT549 cells at 10 uM after 48 hrs by coulter counter method; settings: BT-549, 48 h, read-out: GI; how it was run: as §1
[43] = system: T47D; test: Growth inhibition of human T47D cells at 10 uM after 48 hrs by coulter counter method; settings: read-out: GI; how it was run: as §1
[44] = system: MDA-MB-468; test: Growth inhibition of human MDA-MB-468 cells at 10 uM after 48 hrs by coulter counter method; settings: MDA-MB-468, 48 h, read-out: GI; how it was run: as §1

Measured: inhibition of growth at 10 µM

NC1=CC(N)=NC2SC(c3ccc(Cl)cc3)=NN12 (stereo not drawn)
26.9%: [3]
13.1%: [8]
17.4%: [26]
22.3%: [30]
19.9%: [5] | [11]
20.6%: [4]
21.9%: [39]
14.3%: [40]
34.1%: [2]
27.5%: [25]
11.8%: [14]
< 10%: all other assays above

O=C1N=C2OC(c3ccc(Cl)cc3)=NN2C1=O
12.1%: [5]
13.6%: [3]
11.7%: [39]
15%: [2]
< 10%: all other assays above

From ChEMBL document CHEMBL1926577, “Novel 1,3,4-heterodiazole analogues: synthesis and in-vitro antitumor activity” (2012)
